Reference: the M2OR odorant receptor database
Changes are numbered by the printed parent chain.

What was measured:
Conditions in all cases: stereoisomer not certain
[1] = test system: T1, OR2T6 C23G
T1 sequence (whole entry): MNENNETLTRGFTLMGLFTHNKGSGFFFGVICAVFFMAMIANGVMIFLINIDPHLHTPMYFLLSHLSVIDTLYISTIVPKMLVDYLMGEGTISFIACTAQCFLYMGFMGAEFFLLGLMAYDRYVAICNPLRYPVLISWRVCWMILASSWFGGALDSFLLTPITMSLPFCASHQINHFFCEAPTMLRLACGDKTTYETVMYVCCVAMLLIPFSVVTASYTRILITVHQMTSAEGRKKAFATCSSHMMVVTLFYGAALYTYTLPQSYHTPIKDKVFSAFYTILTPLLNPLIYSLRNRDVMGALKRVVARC
Outline: (§1)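 Transient luciferase assays in mammalian cell lines were common, though methods varied by source. The values come from published papers and their supplementary material, with extra details from the original authors when needed. Responsive refers to a measured signal the original authors judged statistically different from baseline, and non-responsive (inactive) to the remainder.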

[2] = test system: T2, OR2T7
T2 sequence (whole entry): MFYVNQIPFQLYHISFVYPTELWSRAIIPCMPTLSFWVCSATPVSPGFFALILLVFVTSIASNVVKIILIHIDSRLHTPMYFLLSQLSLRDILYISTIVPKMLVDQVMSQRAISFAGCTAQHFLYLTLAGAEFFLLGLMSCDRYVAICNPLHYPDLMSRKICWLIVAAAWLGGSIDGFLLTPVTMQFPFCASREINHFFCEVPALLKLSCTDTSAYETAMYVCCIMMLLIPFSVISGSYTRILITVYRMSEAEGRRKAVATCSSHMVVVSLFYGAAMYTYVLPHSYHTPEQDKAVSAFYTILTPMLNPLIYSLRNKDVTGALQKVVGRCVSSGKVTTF
Outline: as §1

[3] = target: T3, OR2T8 (Homo sapiens) (UniProt A6NH00)
T3 sequence (whole entry): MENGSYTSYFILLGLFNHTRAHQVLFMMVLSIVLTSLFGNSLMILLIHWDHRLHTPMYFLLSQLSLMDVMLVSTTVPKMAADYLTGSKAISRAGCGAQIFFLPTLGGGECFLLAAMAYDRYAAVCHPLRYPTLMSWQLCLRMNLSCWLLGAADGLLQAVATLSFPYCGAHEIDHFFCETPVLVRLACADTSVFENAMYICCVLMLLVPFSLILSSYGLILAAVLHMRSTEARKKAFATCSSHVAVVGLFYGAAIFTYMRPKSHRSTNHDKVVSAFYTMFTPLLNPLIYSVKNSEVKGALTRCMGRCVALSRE
Outline: as §1

[4] = target: T4, OR2V1 (Homo sapiens) (UniProt Q8NHB1)
T4 sequence (whole entry): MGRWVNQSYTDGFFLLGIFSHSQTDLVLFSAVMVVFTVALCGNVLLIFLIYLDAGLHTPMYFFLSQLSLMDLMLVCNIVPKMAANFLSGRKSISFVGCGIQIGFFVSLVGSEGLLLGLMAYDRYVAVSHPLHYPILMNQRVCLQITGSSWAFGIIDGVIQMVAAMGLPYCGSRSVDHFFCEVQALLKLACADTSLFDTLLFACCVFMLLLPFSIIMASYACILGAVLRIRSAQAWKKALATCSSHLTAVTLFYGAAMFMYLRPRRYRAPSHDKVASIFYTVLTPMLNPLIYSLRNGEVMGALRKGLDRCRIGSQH
Outline: as §1

[5] = target: T5, OR2V2 (Homo sapiens) (UniProt Q96R30)
T5 sequence (whole entry): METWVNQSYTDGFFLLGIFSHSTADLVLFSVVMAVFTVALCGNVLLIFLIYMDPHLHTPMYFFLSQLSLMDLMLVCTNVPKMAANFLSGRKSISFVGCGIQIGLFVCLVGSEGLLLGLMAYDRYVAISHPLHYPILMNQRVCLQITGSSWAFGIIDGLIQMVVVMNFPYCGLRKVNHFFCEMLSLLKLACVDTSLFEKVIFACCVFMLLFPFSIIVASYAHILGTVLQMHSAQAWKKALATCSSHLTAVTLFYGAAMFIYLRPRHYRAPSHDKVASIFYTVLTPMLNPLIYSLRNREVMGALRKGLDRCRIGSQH
Outline: as §1

[6] = target: T6, OR2W1 (Homo sapiens) (UniProt Q9Y3N9)
T6 sequence (whole entry): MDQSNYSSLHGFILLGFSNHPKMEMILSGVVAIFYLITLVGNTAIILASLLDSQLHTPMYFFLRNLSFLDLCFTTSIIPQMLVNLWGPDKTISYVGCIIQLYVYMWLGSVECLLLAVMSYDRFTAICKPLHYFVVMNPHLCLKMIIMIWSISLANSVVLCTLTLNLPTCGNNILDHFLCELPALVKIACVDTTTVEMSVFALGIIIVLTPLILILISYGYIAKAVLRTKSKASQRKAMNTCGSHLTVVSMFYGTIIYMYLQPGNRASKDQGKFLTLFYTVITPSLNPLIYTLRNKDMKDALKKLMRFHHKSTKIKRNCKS
Outline: as §1

[7] = test system: T7, OR2W1 G96V
T7 sequence (whole entry): T6 sequence (whole entry) with G96V
Outline: as §1

[8] = target: T8, OR2W3 (Homo sapiens) (UniProt Q7Z3T1)
T8 sequence (whole entry): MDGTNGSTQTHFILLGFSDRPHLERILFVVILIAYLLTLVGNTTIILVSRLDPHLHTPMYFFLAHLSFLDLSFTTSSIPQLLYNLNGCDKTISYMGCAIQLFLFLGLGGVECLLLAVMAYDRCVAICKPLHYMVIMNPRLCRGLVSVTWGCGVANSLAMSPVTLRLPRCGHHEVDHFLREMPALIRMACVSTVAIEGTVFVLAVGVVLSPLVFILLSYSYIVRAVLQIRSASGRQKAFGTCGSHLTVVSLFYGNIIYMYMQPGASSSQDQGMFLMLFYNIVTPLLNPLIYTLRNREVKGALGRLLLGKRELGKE
Outline: as §1

[9] = target: T9, OR2W5P (Homo sapiens) (UniProt A6NFC9)
T9 sequence (whole entry): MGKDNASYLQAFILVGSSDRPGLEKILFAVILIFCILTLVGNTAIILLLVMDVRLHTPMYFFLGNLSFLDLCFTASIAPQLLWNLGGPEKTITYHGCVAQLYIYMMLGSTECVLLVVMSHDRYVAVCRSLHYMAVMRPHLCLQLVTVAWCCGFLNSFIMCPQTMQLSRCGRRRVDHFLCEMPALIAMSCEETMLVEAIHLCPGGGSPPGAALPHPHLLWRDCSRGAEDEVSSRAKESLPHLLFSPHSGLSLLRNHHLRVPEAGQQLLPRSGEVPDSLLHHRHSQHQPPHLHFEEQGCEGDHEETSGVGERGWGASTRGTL
Outline: as §1

[10] = target: T10, OR2Y1 (Homo sapiens) (UniProt Q8NGV0)
T10 sequence (whole entry): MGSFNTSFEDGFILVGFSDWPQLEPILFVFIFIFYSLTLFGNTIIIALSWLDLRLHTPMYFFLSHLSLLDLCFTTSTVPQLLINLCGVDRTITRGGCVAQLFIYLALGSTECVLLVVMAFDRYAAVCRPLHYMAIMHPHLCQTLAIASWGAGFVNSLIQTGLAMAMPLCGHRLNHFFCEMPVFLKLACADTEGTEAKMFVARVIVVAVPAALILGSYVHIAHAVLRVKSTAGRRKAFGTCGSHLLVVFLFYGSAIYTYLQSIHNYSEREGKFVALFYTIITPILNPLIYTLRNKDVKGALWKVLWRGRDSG
Outline: as §1

[11] = test system: T11, OR2Y1
T11 sequence (whole entry): T10 sequence (whole entry) with V200L
Outline: as §1

[12] = target: T12, OR2Z1 (Homo sapiens) (UniProt Q8NG97)
T12 sequence (whole entry): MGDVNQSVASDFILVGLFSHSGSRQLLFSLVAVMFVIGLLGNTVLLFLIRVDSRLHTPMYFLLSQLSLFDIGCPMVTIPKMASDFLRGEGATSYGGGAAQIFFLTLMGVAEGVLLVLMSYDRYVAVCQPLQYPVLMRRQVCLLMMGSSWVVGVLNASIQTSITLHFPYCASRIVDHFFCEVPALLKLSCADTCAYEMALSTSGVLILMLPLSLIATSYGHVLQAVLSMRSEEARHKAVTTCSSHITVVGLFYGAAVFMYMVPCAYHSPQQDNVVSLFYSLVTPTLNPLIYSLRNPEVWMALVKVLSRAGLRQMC
Outline: as §1

[13] = target: T13, OR3A1 (Homo sapiens) (UniProt P47881)
T13 sequence (whole entry): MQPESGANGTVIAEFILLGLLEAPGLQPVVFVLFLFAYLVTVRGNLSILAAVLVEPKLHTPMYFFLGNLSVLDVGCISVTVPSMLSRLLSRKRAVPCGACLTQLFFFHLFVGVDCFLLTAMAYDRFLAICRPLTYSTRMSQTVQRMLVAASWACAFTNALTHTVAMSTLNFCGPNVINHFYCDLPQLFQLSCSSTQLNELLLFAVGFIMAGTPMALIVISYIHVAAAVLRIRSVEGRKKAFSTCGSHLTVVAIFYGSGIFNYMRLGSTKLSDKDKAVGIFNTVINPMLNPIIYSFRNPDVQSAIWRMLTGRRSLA
Outline: as §1

[14] = test system: T14, OR3A1
T14 sequence (whole entry): T13 sequence (whole entry) with R125Q
Outline: as §1

[15] = target: T15, OR3A2 (Homo sapiens) (UniProt P47893)
T15 sequence (whole entry): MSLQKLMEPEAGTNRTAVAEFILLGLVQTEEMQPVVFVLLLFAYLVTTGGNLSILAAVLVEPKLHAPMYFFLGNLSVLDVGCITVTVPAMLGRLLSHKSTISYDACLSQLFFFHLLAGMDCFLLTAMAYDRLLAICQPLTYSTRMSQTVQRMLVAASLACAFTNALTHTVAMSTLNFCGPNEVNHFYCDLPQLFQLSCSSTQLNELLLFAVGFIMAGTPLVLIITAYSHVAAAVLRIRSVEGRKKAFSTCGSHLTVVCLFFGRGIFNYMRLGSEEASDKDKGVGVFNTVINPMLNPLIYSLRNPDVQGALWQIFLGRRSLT
Outline: as §1

[16] = test system: T16, OR3A2 R317K
T16 sequence (whole entry): T15 sequence (whole entry) with R317K
Outline: as §1

[17] = target: T17, OR3A3 (Homo sapiens) (UniProt P47888)
T17 sequence (whole entry): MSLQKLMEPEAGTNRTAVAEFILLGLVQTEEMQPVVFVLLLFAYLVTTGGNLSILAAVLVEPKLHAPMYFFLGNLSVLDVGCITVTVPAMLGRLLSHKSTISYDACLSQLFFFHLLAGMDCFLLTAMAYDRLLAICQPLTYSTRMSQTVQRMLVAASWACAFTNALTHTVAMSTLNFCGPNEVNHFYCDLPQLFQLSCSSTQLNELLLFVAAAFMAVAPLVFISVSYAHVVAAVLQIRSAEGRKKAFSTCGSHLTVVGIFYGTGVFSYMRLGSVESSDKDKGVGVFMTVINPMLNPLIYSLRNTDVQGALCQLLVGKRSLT
Outline: as §1

[18] = target: T18, OR2T7 (Homo sapiens) (UniProt P0C7T2)
T18 sequence (whole entry): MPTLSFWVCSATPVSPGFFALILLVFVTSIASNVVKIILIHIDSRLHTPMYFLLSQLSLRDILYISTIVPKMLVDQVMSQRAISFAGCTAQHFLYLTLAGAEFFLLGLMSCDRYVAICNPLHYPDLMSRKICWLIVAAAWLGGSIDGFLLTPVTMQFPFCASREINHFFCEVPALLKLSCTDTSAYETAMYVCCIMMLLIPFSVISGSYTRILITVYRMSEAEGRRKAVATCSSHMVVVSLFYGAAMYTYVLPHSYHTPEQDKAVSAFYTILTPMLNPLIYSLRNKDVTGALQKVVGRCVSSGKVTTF
Outline: as §1

[19] = test system: T19, OR2W1
T19 sequence (whole entry): T6 sequence (whole entry) with D296N
Outline: as §1

[20] = test system: T20, OR2W1; remark: listed apart in the source
T20 sequence (whole entry): T6 sequence (whole entry) with M81V
Outline: as §1

Measured: odorant receptor agonist call

Cc1cnc(C)c(C)n1
not listed: [18] | [19] | [20]
inactive: all other assays above

CCC(S)C(C)CO (centres undefined)
not listed: [1] | [2] | [7] | [11] | [14] | [16] | [19] | [20]
inactive: all other assays above

CC1=C(O)C(=O)C(C)O1 (centres undefined)
not listed: [18] | [19] | [20]
inactive: all other assays above

COc1nccnc1CC(C)C
inactive: [6]

CCOc1ccc2ccccc2c1
active: [6]

CCCCCCC=CCCC=O
not listed: [2] | [19] | [20]
inactive: all other assays above

CC(C)=CCCC(C)CCO (centres undefined)
active: [6]

C=CCOC(=O)CCCCCC
inactive: [6]

CCCC(S)CCOC(C)=O (centres undefined)
active: [6] | [7] | [19] | [20]
not listed: [18]
inactive: all other assays above

CCCCCCCO
active: [6]

CCCCC(C)=O
active: [6]

CCCCC(S)C(C)CO (centres undefined)
not listed: [1] | [2] | [7] | [11] | [14] | [16] | [19] | [20]
inactive: all other assays above

CCc1ccc(O)c(OC)c1
inactive: [6]

CC1=C(O)C(=O)OC1C (centres undefined)
not listed: [18] | [19] | [20]
inactive: all other assays above

COc1cc(C(=O)O)ccc1O
inactive: [6]
